Experimental data published in ChEMBL document CHEMBL3826914, “Selective photodepletion of malignant T cells in extracorporeal photopheresis with selenorhodamine photosensitizers” (Bioorg Med Chem, 2016).
The source made the active and inactive calls. The rule behind the calls is not given here.

Key:
[1] = Dark toxicity against human HUT78 cells assessed as reduction in cell viability preincubated for 1 hr in dark after 48 hrs by MTT assay; assay type: cell-based; conditions: read-out: LD50
Procedure, shortened: (§1)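 HUT-78 cells in RPMI 1640 with 10% FBS, 1% HEPES and 1% penicillin-streptomycin were plated at 7.5×10^4 per well and grown 24 h. Dye was added to final 5×10^-8 to 5×10^-7 M, then 1 h in the dark. Plates were kept dark or irradiated with a 633 ± 2 nm dye laser at ~3.2 mW cm^-2 to 0.5, 1.0 or 2.0 J cm^-2. Medium was replaced, 48 h at 37 °C, then MTT read at 570 nm. Triplicate runs; EC50/LD50 by sigmoidal variable-slope fit.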

ABCB1 [2] = assay: Permeability from basolateral to apical side in dog MDCK2-MDR1 cells expressing ABCB1 at 5 uM after 30 mins in absence of compound 15 by LC-MS/MS analysis; assay type: ADME, cell-based, Canis lupus familiaris, MDCK-II; conditions: MDCK-MDR1, read-out: permeability
Procedure, shortened: (§2)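 MDR1-transfected MDCKII cells (passage 16–42) were seeded at 50,000 cells cm^-2 on Transwell filters and used on day 6. Monolayers were rinsed in DPBS with 10^-2 M HEPES, pH 7.4, at 37 °C. They were preincubated 30 min in 4.3 mg/mL BSA/DPBSH with or without 5×10^-6 M P-gp inhibitor. 5 μM dye was added apically or basolaterally and samples taken after 1 h at 37 °C with nutation. Quantitation was by LC-MS/MS; P_passive is the mean of P_AB and P_BA under full inhibition. Mean ± SD.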

HuT78 [3] = conditions: human, hut78, 0.5 h, 0.075 µM
ABCB1 [4] = assay: Permeability from apical to basolateral side in dog MDCK2-MDR1 cells expressing ABCB1 at 5 uM after 30 mins in presence of compound 15 by LC-MS/MS analysis; assay type: ADME, cell-based, Canis lupus familiaris, MDCK-II; conditions: MDCK-MDR1, with compound 15 (concentration not stated), read-out: permeability; procedure, shortened: as §2
ABCB1 [5] = assay: Passive permeability in dog MDCK2-MDR1 cells expressing ABCB1 at 5 uM after 30 mins in presence of compound 15 by LC-MS/MS analysis; assay type: ADME, cell-based, Canis lupus familiaris, MDCK-II; conditions: MDCK-MDR1, with compound 15 (concentration not stated), read-out: permeability; procedure, shortened: as §2
[6] = Drug uptake in SEB-stimulated human CD25 positive cells assessed as mean fluorescence intensity at 5 x 10^-8 M preincubated for 20 mins followed by growth in photosensitizer-free media for 30 mins by flow cytometric analysis relative to control; conditions: 0.5 h, 0.05 µM
[7] = (§3) Phototoxicity human CD4 positive cells co-cultured with GFP expressing human HUT78 cells assessed as cell survival at 7.5 x 10^-8 M preincubated 20 mins in photosensitizer media followed by growth in photosensitizer-free media for 30 mins measured 18 hrs after exposure to 5 J/cm2 irradiation by FACS analysis; assay type: cell-based; conditions: read-out: Survival
Procedure, shortened: (§4)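 Non-stimulated PBMCs from healthy donors (Ficoll-separated) were mixed 5:1 with GFP-transfected, sorted (>98%) HUT-78 cells. Cells took up 7.5×10^-8 M photosensitizer for 20 min, then spent 30 min in dye-free medium. They were exposed to 5 J cm^-2 light (600 nm LED) with rotation at 180 rpm. Survival was gated by FACS (GFP, CD3, CD4, CD8) 18 h later versus non-irradiated controls. Triplicate; mean ± SEM.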

ABCB1 [8] = assay: Permeability from apical to basolateral side in dog MDCK2-MDR1 cells expressing ABCB1 at 5 uM after 30 mins in absence of compound 15 by LC-MS/MS analysis; assay type: ADME, cell-based, Canis lupus familiaris, MDCK-II; conditions: MDCK-MDR1, read-out: permeability; procedure, shortened: as §2
[9] = as §3, with “CD8” for “CD4”; assay type: cell-based; conditions: read-out: Survival; procedure, shortened: as §4
HuT78 [10] = assay: Drug uptake in GFP expressing human HUT78 cells co-cultured with non-stimulated human PBMC cells assessed as change in mean fluorescence intensity at 7.5 x 10^-8 M after 20 mins followed by growth in photosensitizer-free media for 30 mins by flow cytometric analysis relative to control; assay type: cell-based; conditions: hut78, 0.5 h, 0.075 µM
[11] = Drug extrusion in SEB-stimulated human CD25 negative cells assessed as mean fluorescence intensity at 5 x 10^-8 M preincubated for 20 mins followed by growth in photosensitizer-free media for 30 mins by flow cytometric analysis relative to control; conditions: 0.5 h, 0.05 µM
[12] = Drug extrusion in human CD4 positive cells assessed as change in mean fluorescence intensity at 5 x 10^-8 M preincubated for 20 mins followed by growth in photosensitizer-free media for 30 mins by flow cytometric analysis relative to control; assay type: cell-based; conditions: 0.5 h, 0.05 µM
[13] = Drug extrusion in SEB-stimulated human CD25 positive cells assessed as change in mean fluorescence intensity at 5 x 10^-8 M preincubated for 20 mins followed by growth in photosensitizer-free media for 30 mins by flow cytometric analysis relative to control; conditions: 0.5 h, 0.05 µM
[14] = Drug extrusion in SEB-stimulated human CD25 negative cells assessed as change in mean fluorescence intensity at 5 x 10^-8 M preincubated for 20 mins followed by growth in photosensitizer-free media for 30 mins by flow cytometric analysis relative to control; conditions: 0.5 h, 0.05 µM
HuT78 [15] = assay: Phototoxicity against human HUT78 cells assessed as reduction in cell viability preincubated for 1 hr in dark at 5 x 10^-8M before exposure to 0.5 to 2 J/cm2 irradiation after 48 hrs by MTT assay; assay type: functional, cell-based; procedure, shortened: as §1
[16] = Drug extrusion in human CD3 positive cells assessed as change in mean fluorescence intensity at 5 x 10^-8 M preincubated for 20 mins followed by growth in photosensitizer-free media for 30 mins by flow cytometric analysis relative to control; assay type: cell-based; conditions: 0.5 h, 0.05 µM
HuT78 [17] = assay: Phototoxicity against human HUT78 cells assessed as reduction in cell viability preincubated for 1 hr in dark before exposure to 1 J/cm2 irradiation after 48 hrs by MTT assay; assay type: functional, cell-based; procedure, shortened: as §1
HuT78 [18] = assay: as §3, with “in” for “human CD4 positive cells co-cultured with”, “HUT78 cells co-cultured with human PBMC” for “HUT78”; assay type: functional; conditions: HuT78, light or radiation study, read-out: Survival; procedure, shortened: as §4
[19] = Drug uptake in SEB-stimulated human CD25 negative cells assessed as mean fluorescence intensity at 5 x 10^-8 M preincubated for 20 mins followed by growth in photosensitizer-free media for 30 mins by flow cytometric analysis relative to control; conditions: 0.5 h, 0.05 µM
[20] = Drug extrusion in human CD8 positive cells assessed as change in mean fluorescence intensity at 5 x 10^-8 M preincubated for 20 mins followed by growth in photosensitizer-free media for 30 mins by flow cytometric analysis relative to control; assay type: cell-based; conditions: 0.5 h, 0.05 µM
HuT78 [21] = conditions: human, hut78, 0.5 h, 0.075 µM; remark: listed apart in the source
[22] = Drug extrusion in SEB-stimulated human CD25 positive cells assessed as mean fluorescence intensity at 5 x 10^-8 M preincubated for 20 mins followed by growth in photosensitizer-free media for 30 mins by flow cytometric analysis relative to control; conditions: 0.5 h, 0.05 µM
[23] = Drug uptake in human HUT78 cell mitochondria by MTG-based bright field microscopic analysis; assay type: ADME
Procedure, shortened: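 HUT-78 cells (5×10^5 in 0.5 mL medium) were incubated 15 min with 2×10^-7 M dye together with 5×10^-7 M MitoTracker Green. They were centrifuged and analysed by ImageStream imaging flow cytometry, with MTG excited at 488 nm (480–560 nm channel) and dye excited at 561 nm (642–745 nm channel). Colocalisation was given as the bright detail similarity score, mean ± SD over cells.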

[24] = as §3, with “CD3” for “CD4”; assay type: cell-based; conditions: read-out: Survival; procedure, shortened: as §4
ABCB1 [25] = assay: Permeability from basolateral to apical side in dog MDCK2-MDR1 cells expressing ABCB1 at 5 uM after 30 mins in presence of compound 15 by LC-MS/MS analysis; assay type: ADME, cell-based, Canis lupus familiaris, MDCK-II; conditions: MDCK-MDR1, with compound 15 (concentration not stated), read-out: permeability; procedure, shortened: as §2

Compound `S=C(c1ccc(C2=c3cc4c5c(c3[Se]c3c2cc2c6c3CCCN6CCC2)CCC[N+]=5CCC4)s1)N1CCCCC1.[Cl-]` has a CC50 at 48 h [1] of 1080 nM, a Papp B→A at 0.5 h, 5 µM (ABCB1 [2]) of 1.8 ×10⁻⁶ cm/s and a Flu intensity (HuT78 [3]) of 81000 a.u. The Papp A→B at 0.5 h, 5 µM (ABCB1 [4]) was 0.051 ×10⁻⁶ cm/s, the Papp at 0.5 h, 5 µM (ABCB1 [5]) was less than 0.1 ×10⁻⁶ cm/s and the Flu intensity [6] was 83300 a.u. For the same compound, the viability at 18 h, 0.075 µM [7] was 1.5%, the Papp A→B at 0.5 h, 5 µM (ABCB1 [8]) was 0.03 ×10⁻⁶ cm/s and the viability at 18 h, 0.075 µM [9] was 11.3%. It also gave an Activity (HuT78 [10]) of 28.1%, a Flu intensity [11] of 16600 a.u and an Activity [12] of 36.1%. The Activity [13] was 16.8%, the Activity [14] was 35.2% and the Activity (HuT78 [15]) was “Active”. For the same compound, the Activity [16] was 33.1%, the Activity (HuT78 [17]) was “Dose-dependent effect” and the EC50 (HuT78 [17]; HuT78, light or radiation study) was 35 nM. It also gave a viability at 0.075 µM (HuT78 [18]) of 0%, a Flu intensity [19] of 25500 a.u and an Activity [20] of 59.2%. The Flu intensity (HuT78 [21]) was 66000 a.u, the Flu intensity [22] was 69000 a.u and the Drug uptake [23] was “Active”. It also gave a viability at 18 h, 0.075 µM [24] of 5.8% and a Papp B→A at 0.5 h, 5 µM (ABCB1 [25]) of 0.057 ×10⁻⁶ cm/s.
